System: Trypanosoma cruzi
Assay: Antiparasitic activity against Trypanosoma cruzi Y amastigotes
Format: functional, organism-based
Conditions: not given
Method in brief: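 Resident peritoneal macrophages from uninfected BALB/c mice, once adhered, infected with T. cruzi metacyclic trypomastigotes at 10:1 parasite/macrophage for 1 h at 37 °C, 5% CO2. Free parasites washed off with PBS, then 72 h with compound at […]. Methanol-fixed, Giemsa-stained. 200 cells counted in triplicate for % infected cells, amastigotes per macrophage and endocytic index.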

| Compound | IC50 |
| --- | --- |
| C(/C=C/c1sc(Nc2ccccc2)n[n+]1-c1ccccc1)=C\c1ccc2c(c1)OCO2 | 1.35 µM |
| O=C(Cn1ccnc1[N+](=O)[O-])NCc1ccccc1 [BENZNIDAZOLE] | 2.51 µM |
| O=C(/C=C/C=C/c1ccc2c(c1)OCO2)N1CCCCC1 [PIPERINE] | 4.91 µM |

System: not listed separately
Assay: Cytotoxicity against mouse macrophages after 72 hrs
Format: cell-based, Macrophage
Conditions: read-out: LD50
Method in brief: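 Murine peritoneal macrophages seeded at 1.10⁶ cells/well in RPMI with 10% FCS and allowed to attach 24 h at 37 °C. Exposed 72 h to compounds in DMSO (final solvent at most 0.05%). Washed with PBS, trypan blue added (final 0.01%), and 200 cells counted in a Neubauer chamber for membrane permeability. IC50 is the mean of triplicate experiments.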

| Compound | CC50 at 72 h |
| --- | --- |
| O=[N+]([O-])c1cc2c(cc1/C=C/c1sc(Nc3ccccc3)n[n+]1-c1ccccc1)OCO2 | 1.08 µM |
| O=[N+]([O-])c1cc2c(cc1-c1sc(Nc3ccccc3)n[n+]1-c1ccccc1)OCO2 | 6.62 µM |
| C(/C=C/c1sc(Nc2ccccc2)n[n+]1-c1ccccc1)=C\c1ccc2c(c1)OCO2 | 38.6 µM |
| C(=C\c1sc(Nc2ccccc2)n[n+]1-c1ccccc1)/c1ccc2c(c1)OCO2 | 1.95 µM |
| O=C(/C=C/C=C/c1ccc2c(c1)OCO2)N1CCCCC1 [PIPERINE] | 20 µM |

System: Trypanosoma cruzi
Assay: Antiparasitic activity against Trypanosoma cruzi Y epimastigote
Format: functional, organism-based
Conditions: not given
Method in brief: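 Y-strain epimastigotes (1×10^5 cells) grown in BHI with hemin, folic acid and 5% heat-inactivated FCS at 28 °C, with or without compound. DMSO final was 0.05%, and controls contained the same DMSO. After 7 days, live parasites were counted directly in a Neubauer chamber. IC50 is the mean of triplicate experiments.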

| Compound | IC50 |
| --- | --- |
| O=[N+]([O-])c1cc2c(cc1/C=C/c1sc(Nc3ccccc3)n[n+]1-c1ccccc1)OCO2 | 0.64 µM |
| c1ccc(Nc2n[n+](-c3ccccc3)c(CCCCc3ccc4c(c3)OCO4)s2)cc1 | 31.5 µM |
| O=[N+]([O-])c1cc2c(cc1CCc1sc(Nc3ccccc3)n[n+]1-c1ccccc1)OCO2 | 40.8 µM |
| c1ccc(Nc2n[n+](-c3ccccc3)c(CCc3ccc4c(c3)OCO4)s2)cc1 | 83.4 µM |
| O=[N+]([O-])c1cc2c(cc1-c1sc(Nc3ccccc3)n[n+]1-c1ccccc1)OCO2 | 13.4 µM |
| c1ccc(Nc2n[n+](-c3ccccc3)c(-c3ccc4c(c3)OCO4)s2)cc1 | 113 µM |
| O=[N+]([O-])c1cc2c(cc1CCCCc1sc(Nc3ccccc3)n[n+]1-c1ccccc1)OCO2 | 45.2 µM |
| C(/C=C/c1sc(Nc2ccccc2)n[n+]1-c1ccccc1)=C\c1ccc2c(c1)OCO2 | 10.8 µM |
| C(=C\c1sc(Nc2ccccc2)n[n+]1-c1ccccc1)/c1ccc2c(c1)OCO2 | 4.13 µM |
| O=C(/C=C/C=C/c1ccc2c(c1)OCO2)N1CCCCC1 [PIPERINE] | 7.31 µM |

System: Trypanosoma cruzi
Assay: Antiparasitic activity against Trypanosoma cruzi Y trypomastigotes
Format: functional, organism-based
Conditions: not given

| Compound | IC50 |
| --- | --- |
| C(/C=C/c1sc(Nc2ccccc2)n[n+]1-c1ccccc1)=C\c1ccc2c(c1)OCO2 | 6.7 µM |
| O=C(Cn1ccnc1[N+](=O)[O-])NCc1ccccc1 [BENZNIDAZOLE] | 6.61 µM |
